This is an account of results in paper PMC4339263 (Health physics, 2015).

Values joined by “and” are separate entries in the source; they are usually repeats but may differ in a detail not shown here. Equal entries are not always repeated. Where two headings read alike, the source gives them in different places. Bounds are passed on as bounds.

The conditions of series [1]: cited from earlier work; for stability constant (log K) of the americium complex: ref Ansoborlo et al., 2007.
The nature of series [2]: Solvent extraction study of the Am. The series is classed as binding. The conditions noted are these: for calculated formation constant (log K) of the ^241Am-ligand complex: calculated from lg β^cond and pKa values; for conditional stability constant (lg β^cond) of the ^241Am complex: pH 1.3, I = 0.1 M NaCl, 25°C, 0.1 M HDEHP in dodecane. The method in brief:
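Tracer ^241Am (16.7 MBq L-1) was partitioned between the organic and aqueous phases, with ligand at 0.05–100 µM in the aqueous phase. Samples were vortexed, shaken for 60 min, and centrifuged (10,000×g, 10 min). Both phases were gamma-counted (40–80 keV window), in triplicate. D0 came from a ligand-free aqueous phase. lg β^cond was obtained from a linear fit of […] against ligand concentration, and formation constants were then derived using the pKa values.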

Series [3] is described as follows: Ionization. It is filed as physicochemical. The note with it: 5 mM ligand in 0.15 M KCl. A digest of the protocol: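 The free ligand was titrated with acid and then with base. After each addition it was equilibrated for 30 s, and pH was then read on a glass electrode with an Ag/AgCl reference. Ligand integrity was checked afterwards by HPLC with charged aerosol detection. Constants were calculated from three replicates.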

The nature of series [4]: Pharmacokinetics of C2E2 in beagle dogs. The series is classed as in vivo. A digest of the protocol: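 Dogs were 8–10 months old and weighed 10.1–12.0 kg. They were fasted overnight and dosed by gavage (12.05 mg mL-1 solution), with food returned about 2 h later. Jugular blood was drawn pre-dose and at 0.5–24 h into fluoride/oxalate tubes. Plasma was acidified with 20% formic acid and stored at –80 °C. Analysis was by LC/MS/MS with ^13C internal standards; the acid metabolite was measured as its Fe(III) complex in negative-ion mode. Data were fitted to a two-compartment model.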

Series [5] is described as follows: Competitive binding of ^241Am in rat plasma. The conditions noted are these: 3 nM ^241Am nitrate, 37°C; for logistic equation parameter a (slope) / logistic equation parameter b (inflection point) / logistic equation parameter c (asymptote, fraction of bound ^241Am): estimate ± 95% conf. interval. The method in brief:
(§1)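 Ligand stocks were in 10 mM sodium phosphate, pH 7.4, and added to plasma at 0.5–750 µM final, with ^241Am nitrate (stock in 1 M HCl). Samples were incubated at 37°C with mild agitation, then protein-bound Am was removed on a 3K ultrafilter (14,000×g, 30 min). Ligand-bound and cationic Am in the filtrate were separated on strong cation-exchange spin columns, and each fraction was gamma-counted (40–80 keV). Bound fraction was fitted against log concentration by logistic Gauss-Newton regression, and EC50 was taken at half of the asymptote.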

The nature of series [6]: Competitive binding of ^241Am in beagle plasma. The note with it: 3 nM ^241Am nitrate, 37°C; for logistic equation parameter a (slope) / logistic equation parameter b (inflection point) / logistic equation parameter c (asymptote, fraction of bound ^241Am): estimate ± 95% conf. interval. The method in brief: as §1
Series [7] can be described thus: Competitive binding of ^241Am in human plasma. The note with it: for EC50 / EC90 / logistic equation parameter a (slope) / logistic equation parameter b (inflection point) / logistic equation parameter c (asymptote, fraction of bound ^241Am): human plasma, 3 nM ^241Am nitrate, 37°C; for logistic equation parameter a (slope) / logistic equation parameter b (inflection point) / logistic equation parameter c (asymptote, fraction of bound ^241Am): estimate ± 95% conf. interval. A digest of the protocol: as §1

Series [8] is classed as in vivo, beagle. The note with it: beagles, 100 mg kg^−1 oral C2E2.
For series [9] the following is noted: oral; ref Volf, 1984; cited from earlier work.
For series [10] the following is noted: reported for DTPA; cited from earlier work.
The conditions of series [11]: ref Martell, 1982; cited from earlier work.
The mark [12] stands for this setting: 100 mg kg^−1 oral, two-compartment model.

Consider `O=C(O)CC(O)(CC(=O)O)C(=O)O` [citrate], for which the “stability constant (log K) of the americium complex” value in series [1] was 8.6.

By EC50 is commonly meant the midpoint of the concentration-response curve. A lower EC50 goes with greater potency. What is called EC90 is the concentration at which the effect reaches the 90% level. Low values mean greater potency, high ones weaker potency. `CCOC(=O)CN(CCN(CCN(CC(=O)O)CC(=O)OCC)CC(=O)O)CC(=O)O` [C2E2, DTPA diethyl ester]: in series [2], the “stability of the ^241Am complex lower than that of the DTPA-^241Am complex” value came to 6 log units; the “calculated formation constant (log K) of the ^241Am-ligand complex” value (from here on “calculated formation constant (log K)”) is 19.6 and 19.6 ± 0.2; the “conditional stability constant (lg β^cond) of the ^241Am complex” value (“conditional stability constant” below) was found to be 1.36. In addition, in series [2] (compared with the americium-transferrin complex), the “strength of americium binding relative to the strongest ligand in the plasma” value is “nine orders of magnitude higher”. Besides, in [3], the pKa1 is listed as 9.40 ± 0.02, the pKa2 was found to be 4.68 ± 0.02, the pKa3 is 3.52 ± 0.03 and the pKa4 is recorded as 1.87 ± 0.05. Moreover, in series [3], the pKa5 is on record as 1.76 ± 0.05 and the pKa6 was 1.45 ± 0.09. Besides, the “fraction of the absorbed dose metabolized to C2E1 or DTPA” value in series [4] (100 mg kg^−1 oral) is recorded as ~ 2%. Further, the “difference between AUC0–24 of males and females” value in series [4] (100 mg kg^−1 oral, two males and two females) is “no significant difference”. In series [4] (setting [12]), the “elimination half-life from the first compartment” value worked out at 0.69 h and the “elimination half-life from the second compartment” value turned out to be 6.66 h. Moreover, the “time to peak plasma concentration after administration” value in series [4] (single 100 mg kg^−1 oral gavage) came to 1 h. In [5], the response was half-maximal at 46.2 µM (EC50), it took 101 µM to reach the 90% level (EC90), the “logistic equation parameter a (slope)” value is recorded as 0.04 ± 0.00 and the “logistic equation parameter b (inflection point)” value (from here on “logistic equation parameter b”) is listed as 46.17 ± 3.43. Further, the “logistic equation parameter c (asymptote, fraction of bound ^241Am)” value in series [5] was 54.62 ± 1.58. Further, in [6], a half-maximal response (EC50) required 4.91 µM, the EC90 worked out at 10.8 µM, the “logistic equation parameter a (slope)” value was 0.37 ± 0.02 and the “logistic equation parameter b” value is 4.91 ± 0.18. The “logistic equation parameter c (asymptote, fraction of bound ^241Am)” value in series [6] is listed as 64.79 ± 0.50. Moreover, in [7], the EC50 amounted to 8.87 µM, the EC90 was 18.4 µM, the “logistic equation parameter a (slope)” value was 0.23 ± 0.04 and the “logistic equation parameter b” value was 8.87 ± 0.80. The “logistic equation parameter c (asymptote, fraction of bound ^241Am)” value in series [7] is 60.29 ± 1.25. In series [7] (human vs dog plasma), the “difference between concentration required for chelation in humans and dogs” value is “less than 2 fold”. Further, in series [7] (human vs rat plasma), the “difference between concentration required for chelation in humans and rats” value was “greater than 5 fold”. Further, the “time plasma concentration is above the 50% maximal binding threshold” value in [8] came to 4.7 h.

As for `O=[N+]([O-])O` [nitrate], the “affinity for americium (log K)” value in [1] (ref Silva and OECD Nuclear Energy Agency., 1995) was 1.3.

Take “transferrin: plasma protein that binds about 30% of the total ^241Am”: the “stability constant (log K) of the americium complex” value in series [1] is recorded as 10.4.

For the compound `O=C(O)CN(CCN(CC(=O)O)CC(=O)O)CCN(CC(=O)O)CC(=O)O` [DTPA, Diethylenetriaminepentaacetic acid, reference compound], in [2], the “calculated formation constant (log K)” value is recorded as 25.4 ± 0.3 and the “conditional stability constant” value is 2.70. Moreover, the bioavailability in series [9] is listed as ~ 3%. Also, in series [10], the pKa1 is on record as 10.51 ± 0.01, the pKa2 was 8.54 ± 0.02, the pKa3 is on record as 4.31 ± 0.02 and the pKa4 is reported as 2.55 ± 0.05. For the same compound, in series [10], the pKa5 is recorded as 1.80 ± 0.05, the pKa6 is 1.60 ± 0.15 and the pKa7 is 1.45 ± 0.15. In series [5], the EC50 is 5.36 µM, the concentration for an effect of 90% (EC90) turned out to be 12.4 µM, the “logistic equation parameter a (slope)” value is listed as 0.31 ± 0.03 and the “logistic equation parameter b” value was 5.36 ± 0.43. The “logistic equation parameter c (asymptote, fraction of bound ^241Am)” value in [5] is 35.69 ± 0.85. In addition, the “stability constant (log K) with iron” value in [11] is 28.0. In series [6], the EC50 worked out at 1.08 µM, it took 2.25 µM to reach the 90% level (EC90), the “logistic equation parameter a (slope)” value was 1.87 ± 0.69 and the “logistic equation parameter b” value is reported as 1.08 ± 0.18. For the same compound, the “logistic equation parameter c (asymptote, fraction of bound ^241Am)” value in series [6] is on record as 54.75 ± 2.16. Moreover, in series [7], the EC50 was 2.82 µM, the concentration for an effect of 90% (EC90) is 5.05 µM, the “logistic equation parameter a (slope)” value is reported as 0.98 ± 0.13 and the “logistic equation parameter b” value is 2.82 ± 0.30. Further, the “logistic equation parameter c (asymptote, fraction of bound ^241Am)” value in series [7] is 55.88 ± 1.40.

As for `CCOC(=O)CN(CCN(CCN(CC(=O)O)CC(=O)O)CC(=O)O)CC(=O)O` [C2E1, monoethyl ester of DTPA], in series [2], the “calculated formation constant (log K)” value is 21.7 ± 0.5 and the “conditional stability constant” value was 2.46. In [3], this compound had a pKa1 of 9.63 ± 0.03, a pKa2 of 6.35 ± 0.38, a pKa3 of 2.99 ± 0.05 and a pKa4 of 1.72 ± 1.5. For the same compound, in series [3], the pKa5 is 1.18 ± 0.45, the pKa6 is recorded as under 1.5 and the pKa7 was under 1.5. In addition, in [5], the concentration for a half-maximal effect (EC50) came out at 25.5 µM, the EC90 worked out at 60.1 µM, the “logistic equation parameter a (slope)” value is 0.06 ± 0.01 and the “logistic equation parameter b” value is reported as 25.50 ± 3.36. Also, the “logistic equation parameter c (asymptote, fraction of bound ^241Am)” value in series [5] is on record as 45.74 ± 1.51. Moreover, in series [6], the response was half-maximal at 2.02 µM (EC50), the EC90 is 5.87 µM, the “logistic equation parameter a (slope)” value is reported as 0.57 ± 0.13 and the “logistic equation parameter b” value is on record as 2.02 ± 0.38. Moreover, in [6], the “logistic equation parameter c (asymptote, fraction of bound ^241Am)” value was 61.69 ± 1.4. Moreover, in series [7], a half-maximal response (EC50) required 5.26 µM, the 90% effect level (EC90) was put at 19 µM, the “logistic equation parameter a (slope)” value is given as 0.16 ± 0.03 and the “logistic equation parameter b” value was 5.26 ± 0.74. Moreover, in series [7], the “logistic equation parameter c (asymptote, fraction of bound ^241Am)” value is 55.22 ± 1.06.
